Data set [1] deals with hRMECs. Nature of the data set: Cellular internalization by confocal scanning microscopy. The format is cell-based, human. As to conditions: 100 μmol/L, 37 °C. The essentials:
(§1)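 Cells were seeded on confocal dishes at 5×10³ cells/well and grown 24 h at 37 °C. They were then exposed to 100 μmol/L test compound or fluorescein for 2 h or 6 h, and washed three times with HBSS. Intracellular fluorescence was imaged by laser scanning confocal microscopy, with excitation at 488 nm for fluorescein and 405 nm for the conjugate.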

Data set [2] is described as follows: Transport across hRMECs monolayer cells. Format: in vitro ADME. As to conditions: human. In outline:
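hRMEC monolayers were grown on 24-well 0.4 μm polycarbonate Transwells and used at TEER 200 Ω. After rinsing, 100 μmol/L compound in 37 °C HBSS was added apically. Basolateral samples were taken at 30, 60, 120, 240 and 360 min with replacement and analysed by HPLC (UV 230 nm). Papp=(ΔQ/Δt)/(A×C0), with A 0.33 cm², n=3. The ratio is Papp test/Papp fluorescein; a competition set used 24 h pre-incubation with 10 mmol/L taurine in both chambers.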

Data set [3] is described as follows: Transport across ARPE-19 monolayer cells. The format is in vitro ADME. As to conditions: human. In outline: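 ARPE-19 cells were seeded at 2.5×10⁵ cells/insert on 12-well 0.4 μm polycarbonate Transwells and used once TEER reached 150 Ω. After two HBSS rinses, 100 μmol/L compound in 37 °C HBSS was added apically. Basolateral samples were taken at 30, 60, 120, 240 and 360 min with replacement and analysed by HPLC. Papp=(ΔQ/Δt)/(A×C0), with A 1.12 cm², n=3. The ratio is Papp test/Papp fluorescein; a competition set used 24 h pre-incubation with 10 mmol/L taurine.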

The test system of data set [4] is ARPE-19. Kind of data set: Cellular internalization by confocal scanning microscopy. Format: cell-based. The note with it: ARPE-19, 100 μmol/L, 37 °C. The essentials: as §1
Data set [5] is described as follows: n-octanol/water partition coefficient, shake flask method. The format is physicochemical. In outline:
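Shake-flask method: n-octanol and water were mutually presaturated (24 h shaking, 4000 rpm 10 min). The compound was dissolved in water-saturated octanol and mixed with an equal volume of octanol-saturated water. The mixture was shaken at 100 times/min at 25 °C for 24 h and centrifuged at 4000 rpm for 10 min. Both phases were diluted and quantified by HPLC (UV 230 nm), and P was calculated as C(oil)/C(water).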

Data set [6] in a line: Solubility study. As to conditions: doubly distilled water, 25 °C, thermodynamic from solid. Format: physicochemical. The essentials:
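Excess solid was placed in doubly distilled water and shaken at 100 times/min at 25 °C for 24 h. It then stood a further 24 h at 25 °C and was centrifuged. The supernatant was assayed by HPLC on a Polar-RP column at 35 °C, with UV at 230 nm and pH 2.5 phosphate buffer/acetonitrile.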

≈ marks a conversion by molar mass, not a printed value.

The source of these data is publication PMC4629109 (Acta Pharmaceutica Sinica. B, 2014).

One may read the Papp as a coefficient for how fast a substance crosses the barrier. Lower therefore signals poor permeation. As a reminder, the logP is a log measure of how a compound divides between an organic and an aqueous phase. As a reminder, the solubility is the dissolved amount per volume that the medium holds. High values mean a readily soluble substance, low ones a poorly soluble substance.

Regarding `O=C1OC2(c3ccc(O)cc3Oc3cc(O)ccc32)c2ccccc21` [Fluorescein], the “intracellular fluorescence (cellular uptake)” value in data set [1] (2 h) and in data set [4] (2 h) was “strong fluorescence” each time. The “intracellular fluorescence (cellular retention)” value in data set [1] (6 h) and in data set [4] (6 h) was “almost no fluorescein was observed” each time. The Papp at 360 min, 100 μmol/L came out at 7.23 ± 0.92 ×10⁻⁶ cm/s in data set [2] and 5.56 ± 0.8 ×10⁻⁶ cm/s in data set [3]. In data set [5], this molecule registered a logP at 24 h of 1.55. For the same molecule, the concentration in solution in data set [6] (solubility at 24 h) came to 6.75 µg/mL (≈ 20.3 µM).
